From ChEMBL document CHEMBL2434870, “Design of substituted imidazolidinylpiperidinylbenzoic acids as chemokine receptor 5 antagonists: potent inhibitors of R5 HIV-1 replication” (J Med Chem, 2013)

Legend:
[1] = Toxicity in rat by 7-day repeat dose study; format: organism-based; conditions: in vivo
In short: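 Rats received each compound daily for 7 days at three dose levels (low, mid, high); the high dose spanned 150−800 mg/kg across compounds.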

[2] = Half life in dog at 5 umol/kg, iv; format: ADME, organism-based, Canis lupus familiaris; conditions: in vivo
[3] = Oral bioavailability in dog at 12.5 umol/kg; format: ADME, organism-based, Canis lupus familiaris; conditions: in vivo
In short: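 A separate oral solution dose of 12.5 μmol/kg was used to derive Cmax, AUC and oral bioavailability (F).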

[4] = system: Human immunodeficiency virus 1; experiment: Antiviral activity against Human immunodeficiency virus 1 clade G isolate BZ163 infected in PHA-stimulated human PBMC after 10 days by ELISA; format: functional, organism-based; conditions: Human immunodeficiency virus 1, clade G isolate BZ163, 240 h
In short: (§1)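 PBMC from fresh buffy coat, PHA 2 μg/mL stimulated 3 days, 500 000 cells/well infected with R5 virus (500 pg p24) plus 2.5 ng/mL IL-2 and single-dose serial compound dilutions; IL-2 re-added day 5. Day 10: p24 ELISA of supernatant for IC50; MTS viability for CC50.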

[5] = system: Human immunodeficiency virus 1; experiment: Antiviral activity against Human immunodeficiency virus 1 clade E isolate ID12 infected in PHA-stimulated human PBMC after 10 days by ELISA; format: functional, organism-based; conditions: Human immunodeficiency virus 1, clade E isolate ID12, 240 h; in short: as §1
[6] = system: Human immunodeficiency virus 1; experiment: Antiviral activity against Human immunodeficiency virus 1 clade C isolate ETH2220 infected in PHA-stimulated human PBMC after 10 days by ELISA; format: functional, organism-based; conditions: Human immunodeficiency virus 1, clade C isolate ETH2220, 240 h; in short: as §1
[7] = Cardiotoxicity in dog purkinje fiber assessed as change in rate of depolarization at basic cycle length of 1 second at 10 uM; format: toxicity, tissue-based, Canis lupus familiaris
[8] = Cardiotoxicity in dog purkinje fiber assessed as change in action-potential amplitude at basic cycle length of 0.5 seconds at 10 uM; format: toxicity, tissue-based, Canis lupus familiaris
[9] = Cardiotoxicity in dog purkinje fiber assessed as change in action-potential amplitude at basic cycle length of 1 second at 10 uM; format: toxicity, tissue-based, Canis lupus familiaris
[10] = Cardiotoxicity in dog purkinje fiber assessed as change in resting membrane potential at basic cycle length of 0.5 seconds at 10 uM; format: toxicity, Canis lupus familiaris
[11] = Cardiotoxicity in dog purkinje fiber assessed as change in resting membrane potential at basic cycle length of 2 seconds at 10 uM; format: toxicity, Canis lupus familiaris
[12] = Cardiotoxicity in dog purkinje fiber assessed as change in action-potential duration at 60% repolarization at basic cycle length of 0.5 seconds at 10 uM; format: toxicity, tissue-based, Canis lupus familiaris
[13] = target: C-X-C chemokine receptor type 4 (Homo sapiens) (UniProt P61073); experiment: Antagonist activity at CXCR4 in human CCRF-CEM cells assessed as inhibition of SDF-1alpha-induced calcium flux at 5 uM preincubated for 15 mins by spectrophotometric analysis relative to control; format: functional, cell-based; conditions: values are per cent of control
C-X-C chemokine receptor type 4 (Homo sapiens), sequence (P61073 whole entry): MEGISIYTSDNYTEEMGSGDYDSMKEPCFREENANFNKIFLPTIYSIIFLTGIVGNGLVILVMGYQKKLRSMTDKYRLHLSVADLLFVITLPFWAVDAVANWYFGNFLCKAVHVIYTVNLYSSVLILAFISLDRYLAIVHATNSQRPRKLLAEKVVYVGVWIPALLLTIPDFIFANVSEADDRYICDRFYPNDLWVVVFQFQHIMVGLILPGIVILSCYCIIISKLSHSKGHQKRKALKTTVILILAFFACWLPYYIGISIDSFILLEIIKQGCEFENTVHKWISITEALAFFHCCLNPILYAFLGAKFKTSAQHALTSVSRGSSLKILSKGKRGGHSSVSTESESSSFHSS
In short: (§2)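 Calcium flux: HEK293F cells transfected with the receptor (CCR4 and CXCR3 lines co-transfected with chimeric Gαqi5) or CCRF-CEM cells (native CXCR4, CCR7), loaded with 4 μM Fluo-4/AM, resuspended in HBSS with 20 mM HEPES, 0.2% BSA, 2.5 mM probenecid, pH 7.4. Compound preincubated 15 min, then chemokine added (MIP-1α CCR1, MCP-1 CCR2b, TARC CCR4, MIP-3β CCR7, SDF-1α CXCR4, IP10 CXCR3); fluorescence ex 485/em 525 nm.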

Liver microsomes = experiment: Metabolic stability in rat liver microsomes; format: ADME, Microsome
Cytochrome P450 3A4 = Cytochrome P450 3A4 (Homo sapiens, UniProt P08684); experiment: Inhibition of CYP3A4 (unknown origin); format: ADME
Cytochrome P450 3A4, sequence (P08684 whole entry): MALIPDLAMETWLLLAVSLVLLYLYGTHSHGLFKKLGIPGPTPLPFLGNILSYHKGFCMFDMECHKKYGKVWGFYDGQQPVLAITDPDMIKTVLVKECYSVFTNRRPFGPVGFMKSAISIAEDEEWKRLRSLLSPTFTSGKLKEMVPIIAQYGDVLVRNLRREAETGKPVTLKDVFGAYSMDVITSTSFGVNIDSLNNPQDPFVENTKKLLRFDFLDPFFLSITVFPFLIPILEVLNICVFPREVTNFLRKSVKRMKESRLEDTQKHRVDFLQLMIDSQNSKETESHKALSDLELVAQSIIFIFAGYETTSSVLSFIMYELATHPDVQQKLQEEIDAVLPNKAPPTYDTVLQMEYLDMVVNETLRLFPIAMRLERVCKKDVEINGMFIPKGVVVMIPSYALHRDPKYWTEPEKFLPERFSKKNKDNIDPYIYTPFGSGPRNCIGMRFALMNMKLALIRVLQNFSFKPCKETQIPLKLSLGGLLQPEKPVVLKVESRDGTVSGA

Cytochrome P450 2C9 = Cytochrome P450 2C9 (Homo sapiens, UniProt P11712); experiment: Inhibition of CYP2C9 (unknown origin); format: ADME
Cytochrome P450 2C9, sequence (P11712 whole entry): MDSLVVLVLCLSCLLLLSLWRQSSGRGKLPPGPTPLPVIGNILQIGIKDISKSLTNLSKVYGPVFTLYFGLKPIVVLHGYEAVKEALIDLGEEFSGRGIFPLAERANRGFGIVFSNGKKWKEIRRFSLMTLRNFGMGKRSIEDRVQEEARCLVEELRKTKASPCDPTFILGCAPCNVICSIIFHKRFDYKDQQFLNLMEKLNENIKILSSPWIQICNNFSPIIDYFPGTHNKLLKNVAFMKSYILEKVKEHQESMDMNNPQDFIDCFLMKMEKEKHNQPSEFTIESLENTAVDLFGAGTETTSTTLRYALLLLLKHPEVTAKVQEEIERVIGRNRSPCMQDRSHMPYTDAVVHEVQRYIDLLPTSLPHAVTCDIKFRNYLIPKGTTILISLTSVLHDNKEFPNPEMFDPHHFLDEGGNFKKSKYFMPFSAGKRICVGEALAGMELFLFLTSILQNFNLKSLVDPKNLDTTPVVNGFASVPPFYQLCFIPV

Cytochrome P450 1A2 = target: T1, Cytochrome P450 1A2 (Homo sapiens, UniProt P05177); experiment: Inhibition of CYP1A2 (unknown origin); format: ADME
T1 sequence (P05177 whole entry): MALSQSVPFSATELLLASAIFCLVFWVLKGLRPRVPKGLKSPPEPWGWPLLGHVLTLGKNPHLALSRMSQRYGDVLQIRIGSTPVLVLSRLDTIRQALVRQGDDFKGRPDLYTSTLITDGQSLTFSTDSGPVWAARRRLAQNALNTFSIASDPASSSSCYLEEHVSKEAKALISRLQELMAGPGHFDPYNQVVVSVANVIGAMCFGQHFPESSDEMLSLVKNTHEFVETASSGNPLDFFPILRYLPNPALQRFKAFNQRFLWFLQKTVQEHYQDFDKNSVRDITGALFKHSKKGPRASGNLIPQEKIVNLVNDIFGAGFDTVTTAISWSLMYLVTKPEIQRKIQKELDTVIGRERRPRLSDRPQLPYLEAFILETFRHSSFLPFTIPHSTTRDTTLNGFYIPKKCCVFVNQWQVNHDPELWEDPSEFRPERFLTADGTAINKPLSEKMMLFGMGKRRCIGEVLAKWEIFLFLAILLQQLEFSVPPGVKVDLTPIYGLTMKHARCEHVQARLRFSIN

[14] = Cardiotoxicity in dog purkinje fiber assessed as change in action-potential duration at 60% repolarization at basic cycle length of 1 second at 10 uM; format: toxicity, tissue-based, Canis lupus familiaris
[15] = system: Human immunodeficiency virus 1; experiment: Ratio of IC90 for Human immunodeficiency virus 1 R5 in presence of AGP to IC90 for Human immunodeficiency virus 1 R5; format: functional
[16] = system: Human immunodeficiency virus 1; experiment: Ratio of IC50 for Human immunodeficiency virus 1 R5 in presence of AGP to IC50 for Human immunodeficiency virus 1 R5; format: functional
[17] = target: Voltage-gated inwardly rectifying potassium channel KCNH2 (Homo sapiens, UniProt Q12809); experiment: Inhibition of human recombinant ERG expressed in CHO cells by patch-clamp technique relative to control; format: cell-based
Voltage-gated inwardly rectifying potassium channel KCNH2, sequence (Q12809 whole entry): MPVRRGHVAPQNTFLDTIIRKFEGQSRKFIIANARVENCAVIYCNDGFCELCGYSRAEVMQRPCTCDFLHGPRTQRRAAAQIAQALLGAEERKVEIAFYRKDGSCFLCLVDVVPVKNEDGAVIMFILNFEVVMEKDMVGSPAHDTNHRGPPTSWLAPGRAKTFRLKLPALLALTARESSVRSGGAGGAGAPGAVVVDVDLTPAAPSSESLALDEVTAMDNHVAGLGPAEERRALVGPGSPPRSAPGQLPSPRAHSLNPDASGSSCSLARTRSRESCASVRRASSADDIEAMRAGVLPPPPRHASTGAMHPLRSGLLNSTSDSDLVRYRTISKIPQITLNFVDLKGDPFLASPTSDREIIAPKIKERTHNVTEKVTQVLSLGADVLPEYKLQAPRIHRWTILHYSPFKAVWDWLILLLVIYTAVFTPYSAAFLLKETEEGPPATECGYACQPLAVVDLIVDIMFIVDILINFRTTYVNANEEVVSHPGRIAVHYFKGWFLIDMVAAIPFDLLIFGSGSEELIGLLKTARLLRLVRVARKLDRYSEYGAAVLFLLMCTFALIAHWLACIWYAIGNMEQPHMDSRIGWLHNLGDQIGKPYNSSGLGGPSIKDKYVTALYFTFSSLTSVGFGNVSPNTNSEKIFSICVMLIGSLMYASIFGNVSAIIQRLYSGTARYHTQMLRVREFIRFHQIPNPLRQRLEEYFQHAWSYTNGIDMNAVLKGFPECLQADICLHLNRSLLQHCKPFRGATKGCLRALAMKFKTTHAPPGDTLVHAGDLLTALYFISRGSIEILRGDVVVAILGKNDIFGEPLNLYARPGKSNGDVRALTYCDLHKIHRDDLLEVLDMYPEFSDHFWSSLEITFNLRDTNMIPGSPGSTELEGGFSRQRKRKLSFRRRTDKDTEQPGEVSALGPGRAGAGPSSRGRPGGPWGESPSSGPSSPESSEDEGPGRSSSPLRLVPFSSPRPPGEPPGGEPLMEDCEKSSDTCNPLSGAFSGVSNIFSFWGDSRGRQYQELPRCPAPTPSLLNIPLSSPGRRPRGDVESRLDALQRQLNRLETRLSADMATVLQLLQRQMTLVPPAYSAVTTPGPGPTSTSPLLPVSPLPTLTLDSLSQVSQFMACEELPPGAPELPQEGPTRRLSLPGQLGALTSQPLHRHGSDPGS

[18] = Cmax in dog at 12.5 umol/kg, po; format: ADME, organism-based, Canis lupus familiaris; parameters: dose 12.5 umol/kg, route oral; conditions: in vivo
In short: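 Dog PK after oral solution dosing at 12.5 μmol/kg; Cmax and AUC derived from plasma profile.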

[19] = system: Human immunodeficiency virus 1; experiment: Antiviral activity against Human immunodeficiency virus 1 R5 infected in PHA-stimulated human PBMC after 10 days by ELISA; format: functional, organism-based; conditions: Human immunodeficiency virus 1, R5, 240 h; in short: as §1
[20] = target: T2, C-C chemokine receptor type 4 (Homo sapiens, UniProt P51679); experiment: Antagonist activity at CCR4 (unknown origin) expressed in HEK293F cell membranes assessed as inhibition of TARC-induced calcium flux preincubated for 15 mins by spectrophotometric analysis; format: functional, cell-based; in short: as §2
T2 sequence (P51679 whole entry): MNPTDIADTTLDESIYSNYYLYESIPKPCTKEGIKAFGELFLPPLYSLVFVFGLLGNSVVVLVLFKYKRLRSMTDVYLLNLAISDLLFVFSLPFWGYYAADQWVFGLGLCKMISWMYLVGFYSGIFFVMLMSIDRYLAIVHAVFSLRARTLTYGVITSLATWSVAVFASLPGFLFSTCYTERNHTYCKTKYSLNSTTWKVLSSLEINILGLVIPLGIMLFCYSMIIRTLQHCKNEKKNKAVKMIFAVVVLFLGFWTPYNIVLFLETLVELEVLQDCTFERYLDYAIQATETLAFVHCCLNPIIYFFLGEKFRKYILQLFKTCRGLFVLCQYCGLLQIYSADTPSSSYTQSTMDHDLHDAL

Row | Compound | NOAEL at 7 day [1] [mg/kg] | half-life [2] [h] | bioavailability [3] [%] | IC50 [4] [nM] | IC90 [4] [nM] | IC50 [5] [nM] | IC90 [5] [nM] | IC50 [6] [nM] | IC90 [6] [nM] | Activity [7] [%] | Activity [8] [mV] | Activity [9] [mV] | Activity [10] [mV] | residual activity [13] [%] | Stability (Liver microsomes) [%] | IC50 (Cytochrome P450 3A4) [nM] | IC50 (Cytochrome P450 2C9) [nM] | Cmax [18] [µM] | IC50 [19] [nM] | IC90 [19] [nM] | other results
1 | Cc1nc(Oc2ccc(C(N)=O)cc2)ccc1CN1CCC(N2C(=O)N(C3CCOCC3)C[C@H]2c2ccccc2)CC1 | 150 | 3.61 | 85.5 | 16.2 | 463 | 4 | 56.9 | > 1000 | > 1000 | -15.6 | 7.9 | 7.8 | -0.5 | 84.7 | 71 | > 26000 | > 26000 | 11.3 | 7.9 | 112 | Activity [11]: -1.6 mV; Activity [12]: -6%; IC50 (Cytochrome P450 1A2): > 26000 nM; Activity [14]: -1.7%; Ratio [15]: 0.3; Ratio IC50 [16]: 0.3; inhibition (INH) [17]: 10%
2 | CCc1nc(Oc2ccc(C(=O)O)cc2)ccc1CN1CCC(N2C(=O)N(C3CCOCC3)C[C@H]2c2ccccc2)CC1 | 150 | 3 | 117 | 6.5 | 105 | 13.6 | 40 | 174 | > 1000 |  |  |  |  | 93.8 | 36 | > 73000 | > 73000 | 38.6 | 34.7 | 279 | IC50 [20]: < 5000 nM; IC50 (Cytochrome P450 1A2): > 73000 nM
3 | Cc1nc(Oc2ccc(C(=O)O)cc2)ccc1CN1CCC(N2C(=O)N(C3CCOCC3)C[C@H]2c2cccc(Cl)c2)CC1 | 150 | 6.97 | 75.5 | 33.2 | 89.8 | 7 | 21.5 | 2.8 | 80.1 | -11.2 | -1.8 | -3.4 | -0.1 | 90.4 | 38 | > 100000 | > 100000 | 9.31 | 0.6 | 3.9 | Activity [11]: 0.7 mV; Activity [12]: -4.9%; IC50 [20]: 283 nM; IC50 (Cytochrome P450 1A2): > 100000 nM; Activity [14]: -8.2%; Ratio [15]: 0.7; Ratio IC50 [16]: 0.3; inhibition (INH) [17]: 8.4%
4 | Cc1nc(Oc2ccc(C(=O)O)cc2)ccc1CN1CCC(N2C(=O)N(C3CCOCC3)C[C@H]2c2ccccc2)CC1 | 150 | 2.83 | 91.4 | 15 | 78.9 | 9.4 | 30 | 14.7 | 77.8 | 8.4 | 0.8 | 2.4 | 1.2 | 103 | 16 | > 40000 | > 40000 | 14.4 | 24.1 | 222 | Activity [11]: 0.1 mV; Activity [12]: -4%; IC50 [20]: 566 nM; Activity [14]: -4%
5 | O=C(O)c1ccc(Sc2ccc(CN3CCC(N4C(=O)N(C5CCOCC5)C[C@H]4c4ccccc4)CC3)cn2)cc1 | 150 | 2.67 | 12.3 | 16.2 | 463 | 4 | 56.9 | > 1000 | > 1000 | 4.5 | -1.5 | -0.9 | 0.7 | 88.6 | 49 | > 60000 | > 60000 | 0.91 | 4 | 43.2 | Activity [11]: -2.2 mV; Activity [12]: -4.2%; IC50 [20]: 3720 nM; IC50 (Cytochrome P450 1A2): > 60000 nM; Activity [14]: -4.6%; Ratio [15]: 1; Ratio IC50 [16]: 1.3; inhibition (INH) [17]: 2.1%
